These results are taken from ChEMBL document CHEMBL1944548, “Discovery of kinase spectrum selective macrocycle (16E)-14-methyl-20-oxa-5,7,14,26-tetraazatetracyclo[19.3.1.1(2,6).1(8,12)]heptacosa-1(25),2(26),3,5,8(27),9,11,16,21,23-decaene (SB1317/TG02), a potent inhibitor of cyclin dependent kinases (CDKs), Janus kinase 2 (JAK2), and fms-like tyrosine …” (J Med Chem, 2012).

Each structure is given as a SMILES string.

Series [1] can be described thus: Half life in rat liver microsomes at 5 uM by LC-MS/MS analysis. In kind it is ADME, Microsome. An outline of the steps:
(§1)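 5 μM with mouse, rat, dog or human liver microsomes (~0.87 mg/mL), 50 mM potassium phosphate pH 7.4, NADPH regeneration system, 37 °C.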
In general terms: Liver microsomes are a subcellular fraction often used to study metabolism.

For the next series, the target named is Cytochrome P450 2C9 (Homo sapiens, UniProt P11712). Description: Inhibition of CYP2C9 in human liver microsomes using Tolbutamide as substrate after 60 mins by LC-MS/MS analysis. It counts as ADME, Microsome. The method, boiled down:
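Human liver microsomes (0.5 mg/mL for CYP2C19, 1 mg/mL for CYP2C9), NADPH 1 mM, test at 0.05−25 μM (DMSO 0.35% final), 37 °C; probes mephenytoin 25 μM (CYP2C19) and tolbutamide 120 μM (CYP2C9), 60 min each. IC50 from decrease in metabolite formation vs vehicle.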

Series [2] addresses T1, Receptor-type tyrosine-protein kinase FLT3 (Homo sapiens, UniProt P36888).
T1 sequence (P36888 whole entry): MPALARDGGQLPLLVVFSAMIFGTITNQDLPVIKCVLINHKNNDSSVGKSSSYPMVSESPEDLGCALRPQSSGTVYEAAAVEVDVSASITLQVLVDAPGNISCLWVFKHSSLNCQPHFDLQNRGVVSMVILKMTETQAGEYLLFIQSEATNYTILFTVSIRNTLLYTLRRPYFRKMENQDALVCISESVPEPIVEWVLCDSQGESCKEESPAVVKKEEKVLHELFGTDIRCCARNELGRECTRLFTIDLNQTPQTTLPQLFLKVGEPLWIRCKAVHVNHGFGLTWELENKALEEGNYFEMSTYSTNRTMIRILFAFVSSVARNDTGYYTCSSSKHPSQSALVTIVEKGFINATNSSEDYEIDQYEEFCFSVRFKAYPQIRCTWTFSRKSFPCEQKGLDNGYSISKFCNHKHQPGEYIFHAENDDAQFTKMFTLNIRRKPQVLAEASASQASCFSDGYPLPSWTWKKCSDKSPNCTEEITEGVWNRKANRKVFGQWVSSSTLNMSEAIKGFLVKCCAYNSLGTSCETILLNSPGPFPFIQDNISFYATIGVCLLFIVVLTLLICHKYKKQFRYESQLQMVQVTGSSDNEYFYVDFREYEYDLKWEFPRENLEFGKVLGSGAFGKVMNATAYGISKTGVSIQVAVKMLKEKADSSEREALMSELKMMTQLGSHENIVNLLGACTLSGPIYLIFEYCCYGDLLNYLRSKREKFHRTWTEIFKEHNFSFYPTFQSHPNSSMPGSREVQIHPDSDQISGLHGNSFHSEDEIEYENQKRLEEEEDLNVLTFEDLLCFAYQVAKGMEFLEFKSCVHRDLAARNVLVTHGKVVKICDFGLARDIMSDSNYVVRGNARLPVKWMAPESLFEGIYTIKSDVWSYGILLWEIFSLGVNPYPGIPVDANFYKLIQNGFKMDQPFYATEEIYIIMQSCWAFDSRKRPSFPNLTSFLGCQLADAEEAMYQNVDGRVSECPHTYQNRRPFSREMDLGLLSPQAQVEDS
In words: Inhibition of recombinant Flt3 using poly(Glu,Tyr) as substrate after 2 hrs by luminescence assay.

Series [3] in a line: Plasma protein binding in human at 1000 ng/ml after 4 hrs by equilibrium dialysis method. It counts as ADME, cell-free. The settings on record: read-out: PPB. The method, boiled down: (§2)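 Equilibrium dialysis of plasma (mouse, dog, human) spiked to 1000 ng/mL against PBS, 4 h at 37 °C. Buffer side extracted in triplicate with MTBE, dried, reconstituted in methanol/water 60:40, measured by LC−MS/MS.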
For orientation: In equilibrium dialysis free small molecules cross a membrane that holds back macromolecules.

Series [4] is described as follows: AUC (0 to infinity) in BALB/c mouse at 5 mg/kg, iv by LC-MS/MS analysis. It counts as ADME, organism-based. Details: time infinity, dose 5 mg/kg, route intravenous. The settings on record: plasma.
Another series concerns Ramos. Description: Antitumor activity against human Ramos cells xenografted in BALB/c nude mouse assessed as tumor growth inhibition at 75 mg/kg, po qd on a 2 days on and 5 days off schedule for 15 days. It counts as functional. The settings on record: read-out: GI.
Series [5] can be described thus: Volume of distribution at steady state in BALB/c mouse at 5 mg/kg, iv by LC-MS/MS analysis. In kind it is ADME, organism-based. Also noted: dose 5 mg/kg, route intravenous. The settings on record: in vivo, read-out: Vdss.
The nature of series [6]: Half life in dog liver microsomes at 5 uM by LC-MS/MS analysis. In kind it is ADME, Canis lupus familiaris, Microsome. The method, boiled down: as §1
Series [7] in a line: Tmax in BALB/c mouse at 75 mg/kg, po by LC-MS/MS analysis. It counts as ADME, organism-based. Details: dose 75 mg/kg, route oral. The settings on record: in vivo. An outline of the steps: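 Male BALB/c mice (~10−12 weeks, 17−22 g) gavaged with 75 mg/kg as a suspension in 0.5% methylcellulose/0.1% Tween 80. Serial blood by cardiac puncture over 0−24 h into K3EDTA, plasma stored at −70 °C, LC−MS/MS; parameters by noncompartmental analysis.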

A short description of series [8]: Plasma protein binding in mouse at 1000 ng/ml after 4 hrs by equilibrium dialysis method. In kind it is ADME, cell-free. The settings on record: read-out: PPB (converted). An outline of the steps:
as §2

The next series deals with T2, Cytochrome P450 1A2 (Homo sapiens, UniProt P05177).
T2 sequence (P05177 whole entry): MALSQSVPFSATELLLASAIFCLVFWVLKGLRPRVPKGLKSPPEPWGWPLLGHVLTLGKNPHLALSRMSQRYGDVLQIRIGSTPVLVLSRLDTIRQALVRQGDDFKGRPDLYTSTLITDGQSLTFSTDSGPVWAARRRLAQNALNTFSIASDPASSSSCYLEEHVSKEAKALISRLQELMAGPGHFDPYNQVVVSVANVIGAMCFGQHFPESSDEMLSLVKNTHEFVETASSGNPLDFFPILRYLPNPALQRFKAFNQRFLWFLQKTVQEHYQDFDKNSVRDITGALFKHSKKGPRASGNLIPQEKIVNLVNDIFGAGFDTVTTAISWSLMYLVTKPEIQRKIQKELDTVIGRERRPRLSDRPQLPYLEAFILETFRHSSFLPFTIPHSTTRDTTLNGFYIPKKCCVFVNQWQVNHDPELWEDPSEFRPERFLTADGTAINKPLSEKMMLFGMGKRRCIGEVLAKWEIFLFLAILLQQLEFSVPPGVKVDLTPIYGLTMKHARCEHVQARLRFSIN
Description: Inhibition of CYP1A2 in human liver microsomes using ethoxyresorufin as substrate after 5 mins by LC-MS/MS analysis. In kind it is ADME, Microsome. The method, boiled down: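 Human liver microsomes with 1 mM NADPH at 37 °C. Test concentrations 0.05, 0.25, 0.5, 2.5, 5 and 25 μM; final DMSO 0.35%. CYP1A: 0.25 mg/mL microsomes, ethoxyresorufin 0.5 μM, 5 min. CYP2D6: 0.5 mg/mL microsomes, dextromethorphan 5 μM, 30 min. IC50 from the fall in metabolite formation versus vehicle control. Selective inhibitors served as positive controls.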

In series [9] the target is Tyrosine-protein kinase JAK2 (Homo sapiens, UniProt O60674). Description: Inhibition of recombinant JAK2 using poly(Glu,Ala,Tyr) as substrate after 2 hrs by luminescence assay.
Sequence of Tyrosine-protein kinase JAK2 (O60674 whole entry): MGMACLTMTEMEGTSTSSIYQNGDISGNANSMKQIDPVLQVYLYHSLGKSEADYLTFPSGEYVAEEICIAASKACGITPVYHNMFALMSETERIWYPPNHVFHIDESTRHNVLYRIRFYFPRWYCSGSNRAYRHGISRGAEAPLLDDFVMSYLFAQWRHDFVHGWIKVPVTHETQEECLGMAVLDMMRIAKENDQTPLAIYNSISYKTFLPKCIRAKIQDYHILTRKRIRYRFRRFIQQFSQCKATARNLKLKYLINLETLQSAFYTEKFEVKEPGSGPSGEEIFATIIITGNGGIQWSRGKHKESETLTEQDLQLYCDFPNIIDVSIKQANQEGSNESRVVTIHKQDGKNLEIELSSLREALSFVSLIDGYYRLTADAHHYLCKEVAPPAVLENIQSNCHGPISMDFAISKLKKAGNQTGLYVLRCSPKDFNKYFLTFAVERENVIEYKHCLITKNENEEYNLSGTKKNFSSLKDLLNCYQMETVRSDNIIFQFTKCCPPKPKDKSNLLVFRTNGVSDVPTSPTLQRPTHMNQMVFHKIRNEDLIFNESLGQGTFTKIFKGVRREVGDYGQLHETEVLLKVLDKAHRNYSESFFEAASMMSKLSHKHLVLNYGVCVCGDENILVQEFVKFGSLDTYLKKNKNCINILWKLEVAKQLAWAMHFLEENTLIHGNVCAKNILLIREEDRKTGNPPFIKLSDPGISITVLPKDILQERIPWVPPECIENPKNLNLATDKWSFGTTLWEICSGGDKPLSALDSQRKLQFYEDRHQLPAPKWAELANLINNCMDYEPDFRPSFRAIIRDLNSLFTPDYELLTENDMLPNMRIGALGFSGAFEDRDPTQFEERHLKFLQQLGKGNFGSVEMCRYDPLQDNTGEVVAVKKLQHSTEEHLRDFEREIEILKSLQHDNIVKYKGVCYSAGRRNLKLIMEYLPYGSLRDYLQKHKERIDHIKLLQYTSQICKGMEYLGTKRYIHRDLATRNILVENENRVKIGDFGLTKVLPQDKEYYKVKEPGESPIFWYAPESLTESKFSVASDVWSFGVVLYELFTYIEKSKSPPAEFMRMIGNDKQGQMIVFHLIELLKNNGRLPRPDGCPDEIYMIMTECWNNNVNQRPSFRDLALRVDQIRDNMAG

Sequence of Cytochrome P450 2C9 (P11712 whole entry): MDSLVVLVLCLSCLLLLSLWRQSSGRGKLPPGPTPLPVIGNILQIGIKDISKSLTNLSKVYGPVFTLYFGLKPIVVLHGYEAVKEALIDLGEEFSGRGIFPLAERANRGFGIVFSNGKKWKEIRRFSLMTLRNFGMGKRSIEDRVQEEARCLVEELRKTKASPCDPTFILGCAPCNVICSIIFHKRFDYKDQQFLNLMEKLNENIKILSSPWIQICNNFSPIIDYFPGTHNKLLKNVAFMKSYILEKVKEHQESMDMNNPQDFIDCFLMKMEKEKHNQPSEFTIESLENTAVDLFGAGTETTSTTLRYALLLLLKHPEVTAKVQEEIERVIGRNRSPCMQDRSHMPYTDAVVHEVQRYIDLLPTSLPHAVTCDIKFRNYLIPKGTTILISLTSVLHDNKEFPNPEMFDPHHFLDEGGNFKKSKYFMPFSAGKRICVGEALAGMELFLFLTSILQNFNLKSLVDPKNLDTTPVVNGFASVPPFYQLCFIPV

For the molecule `CN1C/C=C/CCOc2cccc(c2)-c2ccnc(n2)Nc2cccc(c2)C1` [ZOTIRACICLIB], the half-life at 5 µM amounted to 11 min in series [1] and 33 min in [6]. Moreover, the half-inhibitory concentration (IC50) against Cytochrome P450 2C9 is over 25000 nM; in [2], 56 nM; on Cytochrome P450 1A2 it was over 25000 nM; in [9], 73 nM. Moreover, the fraction unbound at 4 h, 1000 ng/ml was 0.001 in [3] and 0.006 in series [8]. In series [4], this molecule displayed an AUC(0-inf) of 752 ng·h/mL. Moreover, the inhibition in vivo at 75 mg/kg in the series with Ramos is 42%. Also, in series [5], the Vd amounted to 23 L/kg. Also, in series [7], the Tmax is 30 min.

The half-life is the time in which the quantity being followed falls by half. Lower therefore signals rapid decline. As a reminder, the IC50 is the concentration needed to halve the response being measured. What is called AUC(0-inf) is total exposure, with the tail of the curve extrapolated. One may read the Tmax as the time at which the peak concentration occurs.
